Measured values: ChEMBL document CHEMBL5154713, “Illuminating a Dark Kinase: Structure-Guided Design, Synthesis, and Evaluation of a Potent Nek1 Inhibitor and Its Effects on the Embryonic Zebrafish Pronephros” (J Med Chem, 2022)

Legend:
[1] = target: Tyrosine-protein kinase receptor TYRO3 (Homo sapiens) (UniProt Q06418); assay: Inhibition of human RSE (451 to end residues) assessed as residual activity at 1 uM using KVEKIGEGTYGVVYK as substrate measured after 40 mins in presence of [gamma33P]ATP by radiometric scintillation counting method relative to control
Method in brief: (§1)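 Commercial radiometric panel of 50 kinases. Each recombinant human kinase was tested at a single compound concentration of 1 μM. ATP was set within 15 μM of the apparent Km for ATP for each kinase. Residual activity is relative to control and is the mean of two independent experiments.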

[2] = target: Interleukin-1 receptor-associated kinase 4 (Homo sapiens) (UniProt Q9NWZ3); assay: Inhibition of human full length IRAK4 assessed as residual activity at 1 uM using myelin basic protein as substrate incubated for 40 mins in presence of [gamma 33P]-ATP by radiometric scintillation counting assay relative to control; method in brief: as §1
[3] = target: Protein kinase C eta type (Homo sapiens) (UniProt P24723); assay: Inhibition of recombinant human full length PKCeta (2 to end residues) assessed as residual activity at 1 uM using ERMRPRKRQGSVRRRV as substrate incubated for 40 mins in presence of [gamma-33P]-ATP by scintillation counting method relative to control; method in brief: as §1
[4] = target: Phosphatidylinositol 4,5-bisphosphate 3-kinase catalytic subunit delta isoform (Homo sapiens) (UniProt O00329); assay: Inhibition of human full length recombinant PI3Kdelta assessed as residual activity at 1 uM using phosphatidylinositol 4,5-bisphosphate as substrate incubated for 40 mins in presence ofATP by HTRF assay relative to control
[5] = target: Ephrin type-B receptor 4 (Homo sapiens) (UniProt P54760); assay: Inhibition of recombinant human EphB4 (561 to end residues) assessed as residual activity at 1 uM using poly(Glu, Tyr) 4:1 as substrate at 40 mins in presence of [gamma-33ATP] by scintillation counting based radiometry assay relative to control; method in brief: as §1
[6] = target: Serine-protein kinase ATM (Homo sapiens) (UniProt Q13315); assay: Inhibition of human full length recombinant ATM assessed as residual activity at 1 uM using GST-cMyc-p53 as substrate incubated for 40 mins in presence of ATP by HTRF assay relative to control
[7] = target: Casein kinase I isoform gamma-1 (Homo sapiens) (UniProt Q9HCP0); assay: Inhibition of recombinant human CK1gamma1 (25 to 355 residues) assessed as residual activity at 1 uM using KRRRALS(p)VASLPGL as substrate measured after 40 mins in presence of [gamma33P]ATP by radiometric scintillation counting method relative to control; method in brief: as §1
[8] = target: T1, Serine/threonine-protein kinase Nek1 (Homo sapiens) (UniProt Q96PY6); assay: Inhibition of human recombinant NEK1 (1 to 505 residues) assessed as residual activity at 1 uM using RLGRDKYKTLRQIRQ as substrate incubated for 40 mins in presence of [gamma-33P]-ATP by radiometric scintillation counting assay relative to control
T1 sequence (whole entry): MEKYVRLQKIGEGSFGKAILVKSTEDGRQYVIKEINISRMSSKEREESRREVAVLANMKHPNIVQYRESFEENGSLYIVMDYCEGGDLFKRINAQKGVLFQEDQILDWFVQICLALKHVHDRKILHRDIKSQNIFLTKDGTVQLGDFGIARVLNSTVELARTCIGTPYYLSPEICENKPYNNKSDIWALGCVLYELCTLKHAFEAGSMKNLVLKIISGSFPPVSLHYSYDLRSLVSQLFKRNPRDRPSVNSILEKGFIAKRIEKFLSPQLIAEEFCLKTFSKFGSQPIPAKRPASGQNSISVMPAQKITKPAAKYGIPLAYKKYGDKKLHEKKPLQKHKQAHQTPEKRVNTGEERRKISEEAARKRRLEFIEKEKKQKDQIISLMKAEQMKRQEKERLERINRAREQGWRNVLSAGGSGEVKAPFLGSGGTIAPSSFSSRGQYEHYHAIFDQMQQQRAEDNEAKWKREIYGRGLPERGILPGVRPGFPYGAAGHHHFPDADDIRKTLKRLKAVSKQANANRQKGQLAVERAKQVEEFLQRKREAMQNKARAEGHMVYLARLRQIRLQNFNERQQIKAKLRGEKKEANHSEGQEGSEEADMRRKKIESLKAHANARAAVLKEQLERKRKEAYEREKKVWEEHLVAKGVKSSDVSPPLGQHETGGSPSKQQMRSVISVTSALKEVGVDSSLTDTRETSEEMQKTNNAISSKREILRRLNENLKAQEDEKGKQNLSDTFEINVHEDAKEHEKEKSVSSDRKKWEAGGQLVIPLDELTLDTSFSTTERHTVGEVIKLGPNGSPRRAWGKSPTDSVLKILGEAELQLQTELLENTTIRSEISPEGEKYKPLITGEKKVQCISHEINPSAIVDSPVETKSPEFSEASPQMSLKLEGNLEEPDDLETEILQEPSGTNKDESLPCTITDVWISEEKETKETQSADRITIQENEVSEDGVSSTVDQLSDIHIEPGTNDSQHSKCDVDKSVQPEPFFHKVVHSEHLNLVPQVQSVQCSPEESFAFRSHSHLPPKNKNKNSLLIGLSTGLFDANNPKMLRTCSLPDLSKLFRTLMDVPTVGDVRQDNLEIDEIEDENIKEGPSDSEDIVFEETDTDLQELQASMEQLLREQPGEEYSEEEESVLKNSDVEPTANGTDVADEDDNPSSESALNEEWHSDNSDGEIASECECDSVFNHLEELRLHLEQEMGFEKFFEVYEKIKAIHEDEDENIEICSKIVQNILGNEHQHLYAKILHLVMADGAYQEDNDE
Method in brief: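 Eurofins KinaseProfiler radiometric panel, compound at 1 μM, ATP at 10 μM or within 15 μM of apparent Km. For Nek1 (1−505): 8 mM MOPS pH 7.0, 0.2 mM EDTA, 250 μM peptide, 10 mM Mg acetate, [γ-33P]-ATP, 40 min at room temperature. Stopped with 0.5% phosphoric acid, filtermat spotting, scintillation counting. Mean of two independent experiments.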

[9] = target: Inhibitor of nuclear factor kappa-B kinase subunit alpha (Homo sapiens) (UniProt O15111); assay: Inhibition of human full length recombinant IKKalpha assessed as residual activity at 1 uM using peptide as substrate incubated for 40 mins in presence of [gamma 33P]-ATP by radiometric scintillation counting assay relative to control; method in brief: as §1
[10] = target: Platelet-derived growth factor receptor beta (Homo sapiens) (UniProt P09619); assay: Inhibition of human PDGFRbeta (557 to end residues) assessed as residual activity at 1 uM using poly(Glu, Tyr) 4:1 as substrate measured after 40 mins in presence of [gamma33P]ATP by scintillation counting method relative to control; method in brief: as §1
[11] = target: Epidermal growth factor receptor (Homo sapiens) (UniProt P00533); assay: Inhibition of human recombinant EGFR (696 to end residues) assessed as residual activity at 1 uM using poly(Glu, Tyr) 4:1 as substrate incubated for 40 mins in presence of [gamma 33P]-ATP by radiometric scintillation counting assay relative to control; method in brief: as §1

Chain of Casein kinase I isoform gamma-1 (Homo sapiens) (Q9HCP0 whole entry, looked up, the tested form may be a part, canonical isoform): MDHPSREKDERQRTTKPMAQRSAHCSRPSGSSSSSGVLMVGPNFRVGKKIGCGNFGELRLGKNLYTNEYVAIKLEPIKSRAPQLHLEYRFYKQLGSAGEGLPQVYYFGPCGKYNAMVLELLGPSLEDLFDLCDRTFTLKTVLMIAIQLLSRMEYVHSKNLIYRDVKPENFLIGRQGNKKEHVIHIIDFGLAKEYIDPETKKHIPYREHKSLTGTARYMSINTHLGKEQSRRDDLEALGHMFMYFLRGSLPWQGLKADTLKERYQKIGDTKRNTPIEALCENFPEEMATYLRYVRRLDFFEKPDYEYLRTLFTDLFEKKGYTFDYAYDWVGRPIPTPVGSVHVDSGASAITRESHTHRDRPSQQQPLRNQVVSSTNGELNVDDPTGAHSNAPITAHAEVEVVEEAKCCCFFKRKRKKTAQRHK
Chain of Serine-protein kinase ATM (Homo sapiens) (Q13315 whole entry, the tested form may be a part, canonical isoform): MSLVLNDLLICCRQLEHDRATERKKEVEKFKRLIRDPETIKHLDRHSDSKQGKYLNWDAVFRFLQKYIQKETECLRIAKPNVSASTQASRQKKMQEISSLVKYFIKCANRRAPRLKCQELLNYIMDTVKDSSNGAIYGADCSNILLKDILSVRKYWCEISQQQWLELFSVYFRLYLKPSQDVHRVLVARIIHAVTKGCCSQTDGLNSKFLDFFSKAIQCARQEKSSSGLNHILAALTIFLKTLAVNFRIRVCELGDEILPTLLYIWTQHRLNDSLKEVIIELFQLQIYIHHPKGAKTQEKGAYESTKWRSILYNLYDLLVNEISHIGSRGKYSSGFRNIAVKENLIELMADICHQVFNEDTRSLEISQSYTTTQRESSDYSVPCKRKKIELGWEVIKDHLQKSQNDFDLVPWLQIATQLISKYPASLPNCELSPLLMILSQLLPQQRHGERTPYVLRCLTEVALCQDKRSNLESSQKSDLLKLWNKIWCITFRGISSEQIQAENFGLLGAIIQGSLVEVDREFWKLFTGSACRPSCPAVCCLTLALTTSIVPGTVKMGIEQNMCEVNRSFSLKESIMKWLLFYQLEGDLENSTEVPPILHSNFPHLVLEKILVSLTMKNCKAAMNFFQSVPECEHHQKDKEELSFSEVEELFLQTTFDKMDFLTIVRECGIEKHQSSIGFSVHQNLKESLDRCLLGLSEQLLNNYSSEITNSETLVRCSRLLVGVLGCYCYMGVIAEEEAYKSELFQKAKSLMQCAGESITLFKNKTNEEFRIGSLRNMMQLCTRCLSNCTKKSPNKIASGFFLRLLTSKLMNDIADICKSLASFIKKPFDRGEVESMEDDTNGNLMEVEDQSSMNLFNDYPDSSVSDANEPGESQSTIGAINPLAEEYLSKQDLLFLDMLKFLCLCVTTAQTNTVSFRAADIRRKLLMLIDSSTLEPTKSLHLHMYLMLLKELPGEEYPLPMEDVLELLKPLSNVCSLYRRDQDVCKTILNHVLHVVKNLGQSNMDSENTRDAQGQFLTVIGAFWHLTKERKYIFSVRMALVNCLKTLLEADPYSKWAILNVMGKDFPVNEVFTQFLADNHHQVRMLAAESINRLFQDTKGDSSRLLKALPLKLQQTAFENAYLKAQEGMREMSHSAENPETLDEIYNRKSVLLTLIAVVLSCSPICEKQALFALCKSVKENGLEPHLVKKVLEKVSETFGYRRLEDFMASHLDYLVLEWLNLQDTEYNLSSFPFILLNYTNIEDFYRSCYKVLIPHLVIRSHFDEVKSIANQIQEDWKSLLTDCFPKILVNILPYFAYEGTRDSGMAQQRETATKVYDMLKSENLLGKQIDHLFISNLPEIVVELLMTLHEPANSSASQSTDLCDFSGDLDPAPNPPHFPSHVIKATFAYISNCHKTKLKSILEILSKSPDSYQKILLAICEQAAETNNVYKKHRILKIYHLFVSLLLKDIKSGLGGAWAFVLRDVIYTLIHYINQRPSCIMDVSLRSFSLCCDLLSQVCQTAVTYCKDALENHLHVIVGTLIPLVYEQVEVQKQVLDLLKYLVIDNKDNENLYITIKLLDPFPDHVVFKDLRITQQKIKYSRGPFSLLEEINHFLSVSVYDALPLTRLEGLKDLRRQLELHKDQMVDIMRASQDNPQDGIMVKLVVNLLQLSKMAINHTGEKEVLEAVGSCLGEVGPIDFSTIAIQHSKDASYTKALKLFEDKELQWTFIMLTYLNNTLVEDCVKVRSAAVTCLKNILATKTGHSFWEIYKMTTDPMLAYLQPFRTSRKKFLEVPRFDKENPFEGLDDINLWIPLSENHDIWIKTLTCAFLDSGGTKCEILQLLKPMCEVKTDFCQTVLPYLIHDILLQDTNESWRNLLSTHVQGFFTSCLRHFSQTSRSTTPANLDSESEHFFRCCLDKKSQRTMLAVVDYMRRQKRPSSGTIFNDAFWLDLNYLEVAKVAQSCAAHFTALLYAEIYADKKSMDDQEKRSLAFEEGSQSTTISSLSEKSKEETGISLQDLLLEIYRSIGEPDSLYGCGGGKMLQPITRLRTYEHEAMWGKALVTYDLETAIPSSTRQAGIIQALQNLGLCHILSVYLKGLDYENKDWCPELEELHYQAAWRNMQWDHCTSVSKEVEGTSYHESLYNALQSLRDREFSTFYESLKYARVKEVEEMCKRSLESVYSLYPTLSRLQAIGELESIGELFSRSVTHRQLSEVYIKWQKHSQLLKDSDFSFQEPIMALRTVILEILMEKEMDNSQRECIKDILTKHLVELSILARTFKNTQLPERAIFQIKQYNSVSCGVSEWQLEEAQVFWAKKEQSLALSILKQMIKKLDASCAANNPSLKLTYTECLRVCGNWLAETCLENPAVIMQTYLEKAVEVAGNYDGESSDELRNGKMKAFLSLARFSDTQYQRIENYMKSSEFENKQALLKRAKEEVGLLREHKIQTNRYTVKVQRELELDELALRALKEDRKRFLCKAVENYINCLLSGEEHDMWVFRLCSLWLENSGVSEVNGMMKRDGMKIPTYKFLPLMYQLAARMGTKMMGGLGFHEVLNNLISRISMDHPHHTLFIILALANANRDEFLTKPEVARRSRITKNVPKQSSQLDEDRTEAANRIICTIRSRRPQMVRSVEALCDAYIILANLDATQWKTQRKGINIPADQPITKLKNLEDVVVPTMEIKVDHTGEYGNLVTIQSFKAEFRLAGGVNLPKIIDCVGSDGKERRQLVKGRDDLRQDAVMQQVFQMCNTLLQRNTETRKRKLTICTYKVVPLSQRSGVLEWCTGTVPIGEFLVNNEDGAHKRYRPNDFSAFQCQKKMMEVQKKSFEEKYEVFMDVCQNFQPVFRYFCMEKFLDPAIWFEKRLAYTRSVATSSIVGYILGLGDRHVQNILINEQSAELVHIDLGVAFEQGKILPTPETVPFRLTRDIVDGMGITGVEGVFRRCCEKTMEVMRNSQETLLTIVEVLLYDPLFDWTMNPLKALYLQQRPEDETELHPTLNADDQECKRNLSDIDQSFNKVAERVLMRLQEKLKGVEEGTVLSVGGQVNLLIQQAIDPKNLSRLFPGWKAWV
Chain of Tyrosine-protein kinase receptor TYRO3 (Homo sapiens) (Q06418 whole entry): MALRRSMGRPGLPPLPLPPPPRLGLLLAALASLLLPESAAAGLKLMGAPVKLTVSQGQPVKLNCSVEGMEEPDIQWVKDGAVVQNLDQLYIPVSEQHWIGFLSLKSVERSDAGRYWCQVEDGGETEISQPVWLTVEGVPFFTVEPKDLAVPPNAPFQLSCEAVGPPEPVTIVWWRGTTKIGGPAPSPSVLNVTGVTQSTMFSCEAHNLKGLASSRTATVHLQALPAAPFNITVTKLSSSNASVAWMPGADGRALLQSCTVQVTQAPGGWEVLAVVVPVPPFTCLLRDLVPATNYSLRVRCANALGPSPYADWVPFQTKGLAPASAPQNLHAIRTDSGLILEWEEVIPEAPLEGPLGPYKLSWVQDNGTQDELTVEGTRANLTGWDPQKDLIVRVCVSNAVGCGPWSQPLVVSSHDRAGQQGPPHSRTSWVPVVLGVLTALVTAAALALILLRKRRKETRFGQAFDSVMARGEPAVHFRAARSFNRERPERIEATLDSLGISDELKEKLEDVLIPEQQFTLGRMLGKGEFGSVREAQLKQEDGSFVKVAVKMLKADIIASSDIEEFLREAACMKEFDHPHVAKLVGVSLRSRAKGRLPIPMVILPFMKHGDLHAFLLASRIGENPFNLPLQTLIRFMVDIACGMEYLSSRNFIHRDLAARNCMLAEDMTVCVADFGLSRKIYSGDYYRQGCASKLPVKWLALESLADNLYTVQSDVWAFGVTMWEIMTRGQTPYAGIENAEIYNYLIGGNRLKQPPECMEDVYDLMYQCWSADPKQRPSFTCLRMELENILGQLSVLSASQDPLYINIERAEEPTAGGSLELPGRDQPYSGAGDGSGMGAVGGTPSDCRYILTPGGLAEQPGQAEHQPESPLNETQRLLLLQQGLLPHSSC
Chain of Inhibitor of nuclear factor kappa-B kinase subunit alpha (Homo sapiens) (O15111 whole entry): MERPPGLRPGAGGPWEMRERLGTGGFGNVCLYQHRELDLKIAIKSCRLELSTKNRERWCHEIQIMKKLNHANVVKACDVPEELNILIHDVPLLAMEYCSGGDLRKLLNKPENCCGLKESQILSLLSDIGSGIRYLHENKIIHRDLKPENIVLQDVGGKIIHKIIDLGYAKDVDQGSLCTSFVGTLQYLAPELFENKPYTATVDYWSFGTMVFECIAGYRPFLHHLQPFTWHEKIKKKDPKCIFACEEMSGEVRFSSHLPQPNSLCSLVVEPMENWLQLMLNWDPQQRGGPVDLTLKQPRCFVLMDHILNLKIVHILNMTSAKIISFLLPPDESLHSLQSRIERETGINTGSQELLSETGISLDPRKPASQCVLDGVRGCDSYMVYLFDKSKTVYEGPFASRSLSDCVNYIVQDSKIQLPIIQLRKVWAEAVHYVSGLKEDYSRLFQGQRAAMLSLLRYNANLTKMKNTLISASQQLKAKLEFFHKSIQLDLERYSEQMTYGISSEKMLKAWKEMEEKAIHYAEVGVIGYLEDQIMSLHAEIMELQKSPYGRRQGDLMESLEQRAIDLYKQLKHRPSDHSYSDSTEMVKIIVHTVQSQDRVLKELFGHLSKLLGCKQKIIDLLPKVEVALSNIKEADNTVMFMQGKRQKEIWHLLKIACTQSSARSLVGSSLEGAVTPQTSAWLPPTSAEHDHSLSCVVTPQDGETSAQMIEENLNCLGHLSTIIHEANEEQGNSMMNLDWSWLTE

O=S(=O)(N[C@@H](CO)Cc1c[nH]c2ccccc12)c1ccc(-c2ccnc3[nH]ccc23)cc1
Activity [1]: > 75% | Activity [2]: > 75% | Activity [3]: > 75% | Activity [4]: > 75% | Activity [5]: > 75% | Activity [6]: > 75% | Activity [7]: > 75% | Activity [8]: 4% | Activity [9]: < 75% | Activity [10]: > 75% | Activity [11]: > 75%
